Reference: ChEMBL document CHEMBL1123228, “Enantiomers of 3-(3,4-dihydroxyphenyl)- and 3-(3-hydroxyphenyl)-N-n-propylpiperidine: central pre- and postsynaptic dopaminergic effects and pharmacokinetics” (J Med Chem, 1986)

What was measured:
Rattus norvegicus [1] = experiment: Level of compound in rat cerebellum at dose 45 umol/kg administered subcutaneously; type: functional, organism-based
Outline: (§1)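 Female Wistar rats (170–200 g) given 45 μmol/kg ip or sc, killed 60 min later. Striatum, cerebellum and cortex were frozen and homogenised in 0.1 M perchloric acid, purified on Sephadex G10 and analysed by HPLC-ECD. O-methyl metabolite was read at 27% methanol and 750 mV. Values pmol/g tissue, n = 3.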

Rattus norvegicus [2] = experiment: Level of compound in rat intraperitoneally; type: functional, organism-based
Rattus norvegicus [3] = species: Rattus norvegicus; experiment: Dopa accumulation was evaluated in corpus striatum of male Sprague-Dawley rat; type: functional
Outline: (§2)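 Male Sprague-Dawley rats, 200–300 g; drug in saline given sc after NSD 1015 decarboxylase inhibition; Dopa measured by HPLC with electrochemical detection. Dose-response curves from four to six dose levels per substance and brain area; ED50 estimated as the dose giving half-maximal decrease of Dopa level.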

Rattus norvegicus [4] = experiment: Level of compound 5 in rat intraperitoneally; type: functional, organism-based; outline: as §1
Rattus norvegicus [5] = experiment: Motor activity effect in reserpinized rat with tropolone pretreatment at 10 umol/kg, ip expressed as accumulation counts 0-30 min after treatment; type: functional
Outline: (§3)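 Male Sprague-Dawley rats given reserpine 5 mg/kg ip 18 h before; some also given tropolone 50 mg/kg 30 min before. Compound given sc in the neck, or ip where stated. Locomotion recorded by photocell motility meters, one rat per cage, as accumulated counts over 0–30 min, mean ± SEM.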

Rattus norvegicus [6] = experiment: Level of compound in rat cortex at dose 45 umol/kg administered subcutaneously; type: functional, organism-based; outline: as §1
Rattus norvegicus [7] = experiment: Level of compound in rat cortex at dose 45 umol/kg administered intraperitoneally; type: functional, organism-based; outline: as §1
Rattus norvegicus [8] = experiment: Motor activity effect in reserpinized rat at 213 umol/kg, sc expressed as accumulation counts 0-30 min after treatment; type: functional
Rattus norvegicus [9] = experiment: Level of compound 5 in rat cerebellum at dose 45 umol/kg administered subcutaneously; type: functional, organism-based; outline: as §1
Rattus norvegicus [10] = experiment: Level of compound in rat cerebellum at dose 45 umol/kg administered intraperitoneally; type: functional, organism-based; outline: as §1
Rattus norvegicus [11] = experiment: Level of compound 5 in rat cerebellum at dose 45 umol/kg administered intraperitoneally; type: functional, organism-based; outline: as §1
Rattus norvegicus [12] = experiment: Motor activity effect in reserpinized rat with tropolone pretreatment at 50 umol/kg, ip expressed as accumulation counts 0-30 min after treatment; type: functional; outline: as §3
Rattus norvegicus [13] = experiment: Level of compound 5 in rat cortex at dose 45 umol/kg administered subcutaneously; type: functional, organism-based; outline: as §1
Rattus norvegicus [14] = experiment: Presynaptic activity at the level of DA metabolism was determined at dose 45 umol/kg on striatal level of HVA; type: functional
Outline: (§4)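 Female Wistar rats given 45 μmol/kg sc; striatal DOPAC and HVA measured by HPLC with electrochemical detection, compared with saline controls by Student's t test.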

Rattus norvegicus [15] = experiment: Level of compound 5 in rat striatum at dose 45 umol/kg administered subcutaneously; type: functional, organism-based; outline: as §1
Rattus norvegicus [16] = experiment: Level of compound 5 in rat cortex at dose 45 umol/kg administered intraperitoneally; type: functional, organism-based; outline: as §1
Rattus norvegicus [17] = experiment: Level of compound in rat striatum at dose 45 umol/kg administered subcutaneously; type: functional, organism-based; outline: as §1
Rattus norvegicus [18] = species: Rattus norvegicus; experiment: Dopa accumulation was evaluated in limbic system of male Sprague-Dawley rat; type: functional; outline: as §2
Rattus norvegicus [19] = experiment: Presynaptic activity at the level of DA metabolism was determined at dose 45 umol/kg on striatal level of DOPAC; type: functional; outline: as §4
[20] = Michaelis-Menten constant was measured against adenylate cyclase stimulation of cAMP formation in striatal homogenates; type: ADME, tissue-based; settings: tissue homogenate
D(1A) dopamine receptor = D(1A) dopamine receptor (Rattus norvegicus, UniProt P18901); experiment: In vitro affinity against Dopamine receptor D1 using [3H]SCH-23390 radioligand in rat striatal homogenate.
Chain of D(1A) dopamine receptor (P18901 whole entry): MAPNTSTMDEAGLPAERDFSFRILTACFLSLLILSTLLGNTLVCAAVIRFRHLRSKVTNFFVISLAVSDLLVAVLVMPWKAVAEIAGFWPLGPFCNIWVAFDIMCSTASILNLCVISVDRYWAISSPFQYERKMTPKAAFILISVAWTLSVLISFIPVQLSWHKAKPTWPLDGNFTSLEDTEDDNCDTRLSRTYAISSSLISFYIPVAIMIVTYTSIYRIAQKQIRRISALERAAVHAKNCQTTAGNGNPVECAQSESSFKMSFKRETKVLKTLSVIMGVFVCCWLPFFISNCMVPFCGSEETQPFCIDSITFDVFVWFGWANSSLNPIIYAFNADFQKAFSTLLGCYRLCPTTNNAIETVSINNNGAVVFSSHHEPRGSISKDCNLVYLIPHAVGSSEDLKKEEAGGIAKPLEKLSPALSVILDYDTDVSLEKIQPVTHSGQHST

Rattus norvegicus [21] = experiment: Level of compound in rat cortex in the absence of tropolone at dose 40 umol/kg; type: functional, organism-based
Outline: (§5)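 Female Wistar rats (170–200 g), compound sc in saline (1 mL/kg), killed 60 min later, with or without tropolone (50 mg/kg ip) before dosing. Striatum, cerebellum and cortex were extracted in perchloric acid, cleaned on Sephadex G10 and analysed by HPLC-ECD (pH 4.0, 15% methanol, 600 mV). Recovery-corrected, n = 3.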

Rattus norvegicus [22] = experiment: Level of compound in rat striatum at dose 40 umol/kg; type: functional, organism-based; outline: as §5
Rattus norvegicus [23] = experiment: Level of compound in rat cortex at dose 40 umol/kg; type: functional, organism-based; outline: as §5
D(2) dopamine receptor = D(2) dopamine receptor (Rattus norvegicus, UniProt P61169); experiment: In vitro affinity against Dopamine receptor D2 using [3H]DP-5,6-ADTN radioligand in rat striatal homogenate.
Chain of D(2) dopamine receptor (P61169 whole entry): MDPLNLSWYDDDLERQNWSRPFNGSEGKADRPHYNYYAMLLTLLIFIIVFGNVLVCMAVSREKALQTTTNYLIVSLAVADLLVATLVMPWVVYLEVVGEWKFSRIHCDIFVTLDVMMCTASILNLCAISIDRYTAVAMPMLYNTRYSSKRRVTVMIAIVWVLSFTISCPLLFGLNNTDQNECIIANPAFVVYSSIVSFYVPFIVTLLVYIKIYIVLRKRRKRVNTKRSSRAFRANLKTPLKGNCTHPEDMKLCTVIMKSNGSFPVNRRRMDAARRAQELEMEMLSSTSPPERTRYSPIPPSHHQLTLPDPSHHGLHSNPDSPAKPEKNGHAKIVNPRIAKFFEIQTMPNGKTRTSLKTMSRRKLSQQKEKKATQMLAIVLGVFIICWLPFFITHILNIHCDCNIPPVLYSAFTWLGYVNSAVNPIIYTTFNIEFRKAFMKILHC

Rattus norvegicus [24] = experiment: Motor activity effect in reserpinized rat at 50 umol/kg, sc expressed as accumulation counts 0-30 min after treatment; type: functional; outline: as §3
Rattus norvegicus [25] = experiment: Level of compound in rat striatum in the absence of tropolone at dose 40 umol/kg; type: functional, organism-based; outline: as §5
Rattus norvegicus [26] = experiment: Level of compound in rat cortex by pretreatment of tropolone (50 mg/kg, ip, 30min) at dose 8 umol/kg; type: functional, organism-based; outline: as §5
Rattus norvegicus [27] = species: Rattus norvegicus; experiment: Dopa accumulation was evaluated in corpus striatum of male Sprague-Dawley rat.; type: functional; outline: as §2
Rattus norvegicus [28] = experiment: Level of compound in rat cerebellum by pretreatment of tropolone (50 mg/kg, ip, 30min) at dose 40 umol/kg; type: functional, organism-based; outline: as §5
Rattus norvegicus [29] = species: Rattus norvegicus; experiment: Dopa accumulation was evaluated in limbic system of male Sprague-Dawley rat.; type: functional; outline: as §2
[30] = system: catechol-O-methyl transferase; experiment: Michaelis-Menten constant was measured for O-methylation (probably meta) by catechol-O-methyl transferase; type: ADME
Outline: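 Crude rat liver COMT (105000g supernatant) at 37°C for 15 min with 0.1–0.00125 mM substrate, S-adenosyl-L-methionine, 10 mM MgCl2 and 50 mM phosphate pH 7.4 (final). Reaction stopped with perchloric acid; O-methyl product measured by HPLC-ECD. Km from Lineweaver-Burk plots, four experiments, each concentration in triplicate.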

Rattus norvegicus [31] = experiment: Level of compound in rat cortex at dose 8 umol/kg; type: functional, organism-based; outline: as §5
Rattus norvegicus [32] = experiment: Level of compound in rat cerebellum in the absence of tropolone at dose 40 umol/kg; type: functional, organism-based; outline: as §5
Rattus norvegicus [33] = experiment: Level of compound in rat striatum at dose 8 umol/kg; type: functional, organism-based; outline: as §5
Rattus norvegicus [34] = species: Rattus norvegicus; experiment: Maximal cAMP production in rat striatal homogenates.; type: functional
Outline: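 cAMP formation in rat striatal homogenates was read with an automated adenylate cyclase assay.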

Rattus norvegicus [35] = experiment: Motor activity effect in reserpinized rat with tropolone pretreatment at 5 umol/kg, sc expressed as accumulation counts 0-30 min after treatment; type: functional; outline: as §3
Rattus norvegicus [36] = experiment: Level of compound in rat cerebellum by pretreatment of tropolone (50 mg/kg, ip, 30min) at dose 8 umol/kg; type: functional, organism-based; outline: as §5
[37] = Ratio of Vmax/Km was measured; type: ADME
Outline: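 Crude COMT from rat liver (KCl homogenate, 105000g supernatant). Incubated at 37 °C in 50 mM phosphate buffer pH 7.4 with 10 mM MgCl2, S-adenosyl-L-methionine ([…] as printed), and substrate at 0.1–0.00125 mM (final concentrations), 15 min. Stopped with perchloric acid; the O-methylated product was measured by HPLC-electrochemical detection. Km and Vmax from Lineweaver-Burk plots of four experiments, each concentration run in triplicate.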

Rattus norvegicus [38] = experiment: Level of compound in rat cortex in the absence of tropolone at dose 8 umol/kg; type: functional, organism-based; outline: as §5
Rattus norvegicus [39] = experiment: Level of compound in rat striatum by pretreatment of tropolone (50 mg/kg, ip, 30min) at dose 40 umol/kg; type: functional, organism-based; outline: as §5
Rattus norvegicus [40] = experiment: Level of compound in rat cerebellum at dose 8 umol/kg; type: functional, organism-based; outline: as §5
Rattus norvegicus [41] = experiment: Level of compound in rat striatum by pretreatment of tropolone (50 mg/kg, ip, 30min) at dose 8 umol/kg; type: functional, organism-based; outline: as §5
Rattus norvegicus [42] = experiment: Level of compound in rat cerebellum at dose 40 umol/kg; type: functional, organism-based; outline: as §5
Rattus norvegicus [43] = experiment: Level of compound in rat cortex by pretreatment of tropolone (50 mg/kg, ip, 30min) at dose 40 umol/kg; type: functional, organism-based; outline: as §5
Rattus norvegicus [44] = experiment: Level of compound in rat cerebellum in the absence of tropolone at dose 8 umol/kg; type: functional, organism-based; outline: as §5

## CCCN1CCC[C@@H](c2cccc(O)c2)C1 [PRECLAMOL]
Rattus norvegicus [1]
  Level: 16100 pmol/g
Rattus norvegicus [2]
  Level: 5380 pmol/g
Rattus norvegicus [3]
  ED50: 1.7 µmol/kg
Rattus norvegicus [4]
  Level: 174 pmol/g
Rattus norvegicus [5]
  Motor activity: 23
Rattus norvegicus [6]
  Level: 21100 pmol/g
Rattus norvegicus [7]
  Level: 5790 pmol/g
Rattus norvegicus [8]
  Motor activity: 12
Rattus norvegicus [9]
  Level: 174 pmol/g
Rattus norvegicus [10]
  Level: 3430 pmol/g
Rattus norvegicus [11]
  Level: 104 pmol/g
Rattus norvegicus [12]
  Motor activity: 77
Rattus norvegicus [13]
  Level: 243 pmol/g
Rattus norvegicus [14]
  Control: 123%
Rattus norvegicus [15]
  Level: 89 pmol/g
Rattus norvegicus [16]
  Level: 280 pmol/g
Rattus norvegicus [17]
  Level: 20300 pmol/g
Rattus norvegicus [18]
  ED50: 0.8 µmol/kg
Rattus norvegicus [19]
  Control: 118%

## NCCc1ccc(O)c(O)c1 [DOPAMINE]
[20]
  Km: 7.8 µM

## CCCN1CCC[C@@H](c2ccc(O)c(O)c2)C1
D(1A) dopamine receptor
  Ki: 13.5 µM
Rattus norvegicus [21]
  Level: 167 pmol/g
Rattus norvegicus [22]
  Level: 10300 pmol/g
Rattus norvegicus [23]
  Level: 17000 pmol/g
D(2) dopamine receptor
  Ki: 0.012 µM
Rattus norvegicus [24]
  Motor activity: 78
Rattus norvegicus [25]
  Level: 61 pmol/g
Rattus norvegicus [26]
  Level: 3250 pmol/g
Rattus norvegicus [27]
  ED50: 8.2 µmol/kg
Rattus norvegicus [28]
  Level: 9330 pmol/g
Rattus norvegicus [29]
  ED50: 8.5 µmol/kg
[30]
  Km: 77 µM
Rattus norvegicus [31]
  Level: 3410 pmol/g
Rattus norvegicus [32]
  Level: 63 pmol/g
Rattus norvegicus [33]
  Level: 2330 pmol/g
Rattus norvegicus [34]
  Production (pM (mg of protein)-1): 138
Rattus norvegicus [35]
  Motor activity: 69
Rattus norvegicus [14]
  Control: 65%
Rattus norvegicus [36]
  Level: 2290 pmol/g
[37]
  Ratio: 485
[20]
  Km: 21 µM
Rattus norvegicus [38]
  Level: 16 pmol/g
Rattus norvegicus [39]
  Level: 9720 pmol/g
Rattus norvegicus [40]
  Level: 2020 pmol/g
Rattus norvegicus [41]
  Level: 2540 pmol/g
Rattus norvegicus [19]
  Control: 83%
Rattus norvegicus [42]
  Level: 9160 pmol/g
Rattus norvegicus [43]
  Level: 13200 pmol/g
Rattus norvegicus [44]
  Level: 10 pmol/g
